Measured values reported in publication PMC3995353 (Biopolymers, 2014).

Test system: Chinese Hamster Ovary (CHO) cells
Experiment: Cytotoxicity, MTT assay in CHO cells
Assay type: cell-based
Settings: 5 μM, 48 hours
How it was run: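 CHO cells seeded in 96-well plates, test compound added at concentrations up to 20 μM, then 48 h at 37°C, 5% CO2, humidified (cells adhere during incubation). MTT (50 μg/well) added for 6 h. Formazan dissolved in acidified isopropanol (90% isopropanol:10% Triton X-100:0.4% HCl), OD read at 550 nm as relative viability. Mean ± standard error, ≥3 experiments.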

In the case of Melittin, the “cell viability (positive control)” value is reported as “complete loss of cell viability”.
